The full list was thinned out, with hits kept by preference.
TLR4 MyD88 comp: blocks binding of human TLR4 to MyD88 | O00206+Q99836 | actives 0.18% (n = 200,000) | HeLa CL3-4 TLR4/MyD88 BLA complementation, FRET ratio | inhibition, % at 8.4 µM; in the data active = inhibition above about 25%;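 also: 0% = vehicle and 100% = reference inhibitor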
Target sequence (O00206 whole entry, looked up): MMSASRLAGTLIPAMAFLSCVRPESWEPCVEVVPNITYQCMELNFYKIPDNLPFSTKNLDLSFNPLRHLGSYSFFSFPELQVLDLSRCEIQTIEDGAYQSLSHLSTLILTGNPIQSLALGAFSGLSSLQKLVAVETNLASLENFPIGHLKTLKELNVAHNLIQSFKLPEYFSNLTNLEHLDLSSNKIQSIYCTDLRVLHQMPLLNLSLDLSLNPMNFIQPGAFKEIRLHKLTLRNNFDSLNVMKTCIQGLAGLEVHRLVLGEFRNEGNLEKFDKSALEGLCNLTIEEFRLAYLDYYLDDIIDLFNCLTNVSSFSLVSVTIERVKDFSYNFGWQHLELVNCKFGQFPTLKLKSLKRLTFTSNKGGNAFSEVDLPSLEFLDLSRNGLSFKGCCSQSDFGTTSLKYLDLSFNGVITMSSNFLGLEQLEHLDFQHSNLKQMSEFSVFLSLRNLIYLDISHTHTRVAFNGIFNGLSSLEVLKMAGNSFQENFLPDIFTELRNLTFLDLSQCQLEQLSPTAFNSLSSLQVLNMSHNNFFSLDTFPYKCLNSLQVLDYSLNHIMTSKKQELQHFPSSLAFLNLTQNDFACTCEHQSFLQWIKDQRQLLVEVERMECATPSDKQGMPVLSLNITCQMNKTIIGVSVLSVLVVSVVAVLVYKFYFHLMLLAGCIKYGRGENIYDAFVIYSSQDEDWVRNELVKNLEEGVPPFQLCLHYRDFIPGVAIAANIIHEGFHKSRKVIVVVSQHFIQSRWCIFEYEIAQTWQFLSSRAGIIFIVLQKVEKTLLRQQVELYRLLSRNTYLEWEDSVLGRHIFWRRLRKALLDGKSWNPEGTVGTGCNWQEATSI
Target sequence (Q99836 whole entry, looked up): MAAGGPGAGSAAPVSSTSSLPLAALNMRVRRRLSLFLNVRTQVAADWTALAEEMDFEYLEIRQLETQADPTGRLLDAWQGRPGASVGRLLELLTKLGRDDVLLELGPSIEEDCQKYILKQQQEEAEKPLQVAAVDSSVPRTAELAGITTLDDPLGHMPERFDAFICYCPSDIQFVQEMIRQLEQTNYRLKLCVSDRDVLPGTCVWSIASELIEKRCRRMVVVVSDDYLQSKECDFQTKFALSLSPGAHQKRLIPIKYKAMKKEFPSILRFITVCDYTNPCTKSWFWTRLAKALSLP
TLR9-MyD88 block: inhibitors of human TLR9-MyD88 binding | AID 504734 | actives 0.21% (n = 340,000) | inhibition, % at 4.98 µM | CHO BLA complementation TLR9-MyD88, CCF4 FRET ratio | Q9NR96+Q99836;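 active = inhibition above the mean over all tested compounds plus 3 SD, cut at about 21% in these data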;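 also: 0% = DMSO only wells and 100% = clavulanate BLA inhibitor control wells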
CHOP UPR activ: apoptotic UPR (CHOP) activation; actives 0.34% (n = 330,000); AID 449763; activation, % at 10 µM; CHO-CHOP luciferase reporter, luminescence; percent of tunicamycin response over DMSO baseline;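 active = at 10 µM dose, activation of 40% or more, normalized to positive control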;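 also: 100% = tunicamycin at 10 µg/mL and 0% = DMSO alone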
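Test system: CHO-CHOP cells, stable luciferase reporter of PERK-eIF2a-CHOP signalling | Quantity: 500 CHO-CHOP cells per well | Buffer or medium: F12 plus 10% serum | Compound dosing: 10 µM single point, 0.5% DMSO | Schedule: 6 h compound treatment, 37 °C | Signal: Luciferase luminescence | Control set: Tunicamycin high control, DMSO low control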
NOD2 RIPK2 PPI: inhibitors of human NOD2-RIPK2 interaction | CHO BLA complementation NOD2-RIPK2, CCF4 ratio | inhibition, % at 4.98 µM | actives 0.38% (n = 360,000) | AID 624267; in the data active = inhibition above about 21%;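 also: 0% = vehicle only and 100% = reference blocker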
XBP1 UPR activ: activators of adaptive arm of unfolded protein response (XBP1); CHO-XBP1 luciferase reporter, IRE1-XBP1 UPR activation, luminescence; percent of tunicamycin response, DMSO as zero; activation, % at 20 µM; actives 0.33% (n = 330,000);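 active = versus positive control, 20 µM dose yields 30% or more activation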;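 also: 100% = tunicamycin at 10 µg/mL and 0% = DMSO only wells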
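Assay system: CHO-XBP1 luciferase reporter cells; Schedule: 6 h treatment, 37 °C; Detection: glow luminescence from Steady-Glo reagent; Benchmarks: high control tunicamycin 10 µg/mL final, low control DMSO vehicle only.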
CHOP inhibitor: inhibitors of CHOP induction in ER stress response | actives 3.8% (n = 220,000) | CHO-K1 CHOP-promoter luciferase, tunicamycin-induced, 15-18 h | inhibition, % at 10 µM;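 active = compounds that reduced the stress-induced luciferase reporter signal by more than about 70% of percent inhibition, limit read from the data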;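 also: 0% = tunicamycin plus vehicle and 100% = wells without tunicamycin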
CHOP inh conf: confirmation of CHOP induction inhibitors; shares compounds with CHOP inhibitor; CHO-CHOP promoter luciferase reporter, tunicamycin-induced, luminescence; inhibition, % at 10 µM; actives 45% (n = 2,100);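 active = mean of three repeat readings of reporter signal inhibition above a set limit, cut at about 70% in these data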;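 also: 0% = tunicamycin plus vehicle and 100% = wells lacking tunicamycin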
The depositor's hits bear a star; . = no result given.

SMILES | TLR4 MyD88 comp | TLR9-MyD88 block | CHOP UPR activ | NOD2 RIPK2 PPI | XBP1 UPR activ | CHOP inhibitor | CHOP inh conf
CCCc1cc(-c2nc(N)ncc2-c2ccc3c(c2)OCCCO3)c(O)cc1OC | -16 | -7 | 1 | -4 | 4 | 106* | 122*
O=C(Cc1cccs1)N/N=C/C(Br)=C/c1ccccc1 | 5 | 11 | 3 | 5 | 3 | 104* | 66
CC(=O)Oc1ccc(-n2c(=O)c3ccccc3c3ccccc3c2=O)cc1 | 9 | -4 | -1 | -20 | -2 | 18 | .
CC1C/C(=C/c2ccccn2)C(=O)/C(=C/c2ccccn2)C1 (configuration not stated) | 8 | 8 | 14 | 16 | -6 | 108* | 113*
Cc1csc(SCC(=O)Nc2nc3ccccc3s2)n1 | 2 | 6 | 1 | 8 | 5 | 36 | .
COc1ccc(-c2csc(C(C)(O)c3cccc(F)c3)n2)cc1OC (configuration not stated) | . | . | . | 0 | . | . | .
COc1ccc(C(C(=O)NC2CCCC2)N(C(=O)c2snc(-c3ccc(F)cc3)c2N)c2ccc(F)cc2)cc1 (configuration not stated) | 6 | 0 | 7 | 4 | 7 | 47 | .
CN(c1ccccc1)S(=O)(=O)c1cccc(NC(=O)CCNC(=O)c2ccco2)c1 | . | -9 | . | -6 | . | . | .
CCOC(=O)c1ccc(-c2ccc(/C=C(\C#N)C(=O)NCc3cccs3)o2)cc1 | 1 | -3 | . | 1 | . | 105* | 14
CCN(CC)CCNC(=O)CN1C(=O)CSc2ccc(S(=O)(=O)N3CCOCC3)cc21 | . | -7 | . | 19 | . | . | .
N/C(=N\c1nc2ccccc2o1)NC(=O)c1ccccc1 | -9 | -3 | 5 | 0 | 0 | 85* | .
O=C(NCc1ccc2c(c1)OCO2)c1[nH]c(C(F)(F)F)nc1-c1ccccc1 | . | . | . | 4 | . | . | .
NC(=O)CC(NC(=O)Cc1ccc(Br)cc1)c1ccc(N2CCN(c3ccccc3)CC2)c([N+](=O)[O-])c1 (configuration not stated) | . | 3 | 0 | -4 | -1 | 103* | 32
COCCn1nnnc1C(c1cc2cc(OC)ccc2[nH]c1=O)N1CCC(Cc2ccccc2)CC1 (configuration not stated) | 1 | -6 | 0 | -15 | -3 | . | .
COCCn1c(=NC(=O)c2ccc(S(=O)(=O)N3CCc4ccccc4C3)cc2)sc2cc(S(N)(=O)=O)ccc21 | -5 | -3 | 2 | 6 | -1 | 23 | .
O=C(COC(=O)CNS(=O)(=O)c1cccc(Br)c1)Nc1ccccc1Sc1ccccc1 | -10 | -4 | 2 | -8 | 1 | 96* | 8
CCSc1nc2ccccc2n1C(=O)/C=C/c1ccc(OC)c(OC)c1 | -3 | 7 | 3 | 3 | -2 | 105* | 114*
Cc1cc(S(=O)(=O)Nc2ccc3ccccc3c2)c(C)s1 | -4 | 1 | -2 | 6 | -1 | 111* | 52
CCOC(=O)c1c(CSc2ccccc2)oc2ccc(O)cc12 | -12 | 4 | 0 | 10 | 8 | 105* | 14
O=C(NC(c1ccccc1)c1c(O)ccc2ccccc12)c1ccccc1Cl (configuration not stated) | -6 | 4 | 0 | -5 | -2 | 107* | 125*
COc1ccc(OCc2cccc(C(=O)Nn3cc([N+](=O)[O-])cn3)c2)cc1 | 21 | -6 | -11 | -9 | -7 | 98* | 123*
Cc1ccc(-c2nc3cc(NS(=O)(=O)c4ccc(C)cc4)ccc3o2)cc1 | -4 | -1 | 0 | 1 | 1 | 105* | 80*
COc1ccc(N=CC2=C(O)c3ccccc3C2=O)c(OC)c1 | -1 | -9 | -9 | -14 | -11 | 100* | 133*
O=c1c2ccccc2nc(-c2ccco2)n1Cc1ccccc1 | -7 | -1 | 6 | 6 | 2 | 47 | .
Cc1noc(C)c1CSc1nc2ccccc2s1 | 2 | 4 | 0 | -13 | 1 | -14 | .

Source: PubChem BioAssay
